# Measurements reported in paper PMC8652384 (Experimental and Therapeutic Medicine, 2021).
# Read-outs that look alike come from different tables or passages of the source. Residues, ends and D or L forms follow the SMILES beside them. *: point of attachment. Cbz = O=C(OCc1ccccc1)*
# Columns and labels:
# [1] = target: T1, integrin α4 (Homo sapiens, UniProt P05556+P13612); assay: Western blot analysis of integrin α4 protein; assay type: cell-based; details: MG132 1 µM; 96 h; LAX7R, LAX53, LAX56, REH
# [2] = tested on: primary ALL; details: cited from earlier work
# [3] = tested on: HUVECs; assay: Endothelial tube formation assay; assay type: cell-based, human; details: data not shown
# Procedure, shortened: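 HUVECs (4-6x10^4/well) pre-treated 30 min at 37°C with test compound (0, 5 or 25 µM) or a reference α4 antagonist (0 or 25 µM), then seeded on Matrigel-coated wells for 4-6 h at 37°C, 5% CO2. Three fields per well imaged by phase contrast (x100); nodes, segments, meshes and total area quantified by image analysis.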
# [4] = cited from earlier work
# [5] = target: T1, integrin α4; details: cited from earlier work
# [6] = target: VLA-4 (Homo sapiens, UniProt P05556+P13612); assay: VLA-4 conformation activation assay; assay type: binding; details: LAX7R and TXL3 cells; without 5 mM Mn2+
# Procedure, shortened: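 LAX7R or TXL3 cells, 1x10^6/ml in HEPES buffer pH 7.4 with 0.1% HSA, Ca2+ and Mg2+, incubated 30 min at 37°C with test compound (0-100 µM) or human VCAM-1 ([…]), 10% PE-HUTS-21, ±5 mM Mn2+. DAPI added during final 5 min. PE MFI read on viable cells by flow cytometry; isotype control gave nonspecific binding. Occupancy curves fitted by variable-slope sigmoidal model.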
compound,measurement,setting,value
CC(C)C[C@@H](C=O)NC(=O)[C@H](CC(C)C)NC(=O)[C@H](CC(C)C)NC(=O)OCc1ccccc1 [MG132] (Cbz-Leu-Leu-Leu-aldehyde),restoration of α4 decreased by AVA4746 (25 µM),[1],partially restored by MG132 in all cases apart from LAX56
CCCC[C@H](NC(=O)N[C@@H](CC(=O)O)c1ccc2c(c1)OCO2)C(=O)N(Cc1cccs1)Cc1cccs1 [TBC3486],survival of mice with primary ALL,[2],prolonged the survival of the mice
natalizumab [NZM],angiogenesis inhibition,[3],no statistical differences
same,progressive multifocal leukoencephalopathy,[4]; patients treated with NZM,progressive multifocal leukoencephalopathy can arise
same,patients with antibodies against natalizumab,[4]; patients with Crohn's disease,7%
same,patients with antibodies against natalizumab,[4]; patients with MS,11%
same,de-adhesion of B-ALL cells from VCAM-1,[5],can cause the de-adhesion of B-ALL cells from VCAM-1
vascular cell adhesion molecule-1 [VCAM-1],conformation changes corresponding to VLA-4 activation,[6],little conformation changes
